Assay results taken from ChEMBL document CHEMBL1155506 (J Med Chem, 2010).
One block for each compound: values may come before it. Calls of active or inactive are those of the source. No cut-off for these calls is given here.

How the values were obtained:
[1] = Antiplatelet activity in human platelet rich plasma assessed as inhibition of ADP-induced aggregation preincubated for 1 min before 5-HT and ADP challenge measured after 3 mins by turbidimetry
[2] = target: T1, 5-hydroxytryptamine receptor 2A (Homo sapiens, UniProt P28223); assay: Displacement of [125I]DOI from human recombinant 5HT2A receptor expressed in HEK293 cells by scintillation counting; format: cell-based
T1 sequence (P28223 whole entry): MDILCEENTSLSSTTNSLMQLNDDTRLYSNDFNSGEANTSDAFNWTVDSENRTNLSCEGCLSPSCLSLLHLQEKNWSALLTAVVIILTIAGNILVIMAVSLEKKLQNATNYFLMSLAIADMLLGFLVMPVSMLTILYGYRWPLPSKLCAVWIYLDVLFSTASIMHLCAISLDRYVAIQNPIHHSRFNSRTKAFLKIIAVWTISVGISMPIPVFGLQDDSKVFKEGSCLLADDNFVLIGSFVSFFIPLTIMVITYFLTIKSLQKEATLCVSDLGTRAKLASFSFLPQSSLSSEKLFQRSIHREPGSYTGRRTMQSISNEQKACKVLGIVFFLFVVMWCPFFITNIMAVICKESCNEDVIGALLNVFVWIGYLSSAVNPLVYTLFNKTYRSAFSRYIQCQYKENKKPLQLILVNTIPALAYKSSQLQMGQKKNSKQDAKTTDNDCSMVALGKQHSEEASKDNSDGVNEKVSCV
Procedure, shortened: (§1)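 Crude plasma membranes from HEK293 cells stably expressing the human receptor (5–25 μg protein), in 20 mM HEPES pH 7.4 with 10 mM MgCl2. Incubated with 0.5 nM [125I]DOI and test compound (1 pM–10 μM) for 1 h at room temperature; nonspecific binding defined with 10 μM cold DOI. Filtered, washed with ice-cold Tris buffer and scintillation counted in triplicate.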

[3] = target: T1, 5-hydroxytryptamine receptor 2A; assay: Inverse agonist activity at human 5HT2A receptor expressed in HEK293 cells assessed as inhibition of inositol phosphate accumulation; format: functional, cell-based
[4] = target: T2, 5-hydroxytryptamine receptor 2C (Homo sapiens, UniProt P28335); assay: Displacement of [125I]DOI from human recombinant 5HT2C receptor expressed in HEK293 cells by scintillation counting; format: cell-based
T2 sequence (P28335 whole entry): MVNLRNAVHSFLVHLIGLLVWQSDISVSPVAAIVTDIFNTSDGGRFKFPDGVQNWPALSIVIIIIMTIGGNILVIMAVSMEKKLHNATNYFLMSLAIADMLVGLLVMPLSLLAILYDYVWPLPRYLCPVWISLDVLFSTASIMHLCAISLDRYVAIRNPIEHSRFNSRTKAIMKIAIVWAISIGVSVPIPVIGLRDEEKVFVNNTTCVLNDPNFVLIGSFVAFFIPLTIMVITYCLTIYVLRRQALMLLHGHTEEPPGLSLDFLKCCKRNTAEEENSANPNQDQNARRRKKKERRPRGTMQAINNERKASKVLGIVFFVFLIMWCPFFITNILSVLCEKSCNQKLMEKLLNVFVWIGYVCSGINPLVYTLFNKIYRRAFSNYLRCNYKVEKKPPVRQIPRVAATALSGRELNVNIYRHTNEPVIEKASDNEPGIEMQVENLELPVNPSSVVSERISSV
Procedure, shortened: as §1

hERG (KCNH2) [5] = target: T3, hERG (KCNH2) (Homo sapiens, UniProt Q12809); assay: Inhibition of human ERG at 1 uM by patch clamp assay
T3 sequence (Q12809 whole entry): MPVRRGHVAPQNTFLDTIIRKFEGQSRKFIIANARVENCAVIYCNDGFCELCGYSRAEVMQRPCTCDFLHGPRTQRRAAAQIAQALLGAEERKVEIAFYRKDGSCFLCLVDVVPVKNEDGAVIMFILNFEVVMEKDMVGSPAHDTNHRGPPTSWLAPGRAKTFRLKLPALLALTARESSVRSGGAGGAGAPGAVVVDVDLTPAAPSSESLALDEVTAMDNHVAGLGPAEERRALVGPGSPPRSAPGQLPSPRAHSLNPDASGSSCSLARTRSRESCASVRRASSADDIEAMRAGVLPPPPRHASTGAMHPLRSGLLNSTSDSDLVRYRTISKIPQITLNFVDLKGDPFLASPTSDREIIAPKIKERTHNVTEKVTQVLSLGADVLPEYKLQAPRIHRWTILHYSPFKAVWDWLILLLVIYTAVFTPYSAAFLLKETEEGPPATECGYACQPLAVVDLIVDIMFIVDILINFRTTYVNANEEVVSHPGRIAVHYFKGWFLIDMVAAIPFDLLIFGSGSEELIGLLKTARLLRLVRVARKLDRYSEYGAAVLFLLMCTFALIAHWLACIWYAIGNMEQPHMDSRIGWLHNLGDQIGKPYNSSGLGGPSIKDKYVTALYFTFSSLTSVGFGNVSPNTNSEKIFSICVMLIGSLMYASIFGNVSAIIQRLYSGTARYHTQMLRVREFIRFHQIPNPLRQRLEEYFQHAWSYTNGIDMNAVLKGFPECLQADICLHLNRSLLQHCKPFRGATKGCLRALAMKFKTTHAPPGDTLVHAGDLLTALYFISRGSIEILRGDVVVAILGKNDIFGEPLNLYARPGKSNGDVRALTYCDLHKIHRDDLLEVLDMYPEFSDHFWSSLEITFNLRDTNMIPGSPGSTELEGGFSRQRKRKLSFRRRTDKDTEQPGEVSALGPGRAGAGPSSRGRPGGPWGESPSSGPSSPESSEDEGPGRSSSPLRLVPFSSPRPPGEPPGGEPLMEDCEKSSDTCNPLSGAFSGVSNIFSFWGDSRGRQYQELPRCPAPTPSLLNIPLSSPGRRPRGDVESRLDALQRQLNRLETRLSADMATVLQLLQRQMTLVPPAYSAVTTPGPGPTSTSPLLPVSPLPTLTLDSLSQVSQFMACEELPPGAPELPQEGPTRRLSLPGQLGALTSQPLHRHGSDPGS

[6] = Half life in Sprague-Dawley rat at 10 mg/kg, po by HPLC/MS/MS analysis; format: ADME, organism-based; design: dose 10 mg/kg, route oral; details: in vivo
Procedure, shortened: (§2)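 Male rats fasted overnight before oral dosing; 10 mg/kg po and 2 mg/kg iv in 80% PEG400/20% phosphate buffered saline. Jugular vein blood was sampled at 0.25–21 h over 24 h, and heparin plasma was assayed by HPLC/MS/MS (MRM, positive electrospray, internal standard; LLOQ 1 ng/mL, ULOQ 2000 ng/mL). %F is taken relative to the 2 mg/kg iv dose. Mean of n = 3 animals.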

[7] = Antiplatelet activity in dog platelet rich plasma assessed as inhibition of ADP-induced aggregation treated 10 mins after ADP challenge measured after 3 mins by turbidimetry; format: functional; details: Canis lupus familiaris
[8] = Ratio of drug level in brain to plasma in Sprague-Dawley rat at 30 mg/kg, po after 24 hrs; format: ADME, organism-based; design: dose 30 mg/kg, route oral; details: read-out: BPR
[9] = Total clearance in dog at 2 mg/kg, iv after 24 hrs by HPLC/MS/MS analysis; format: ADME, organism-based, Canis lupus familiaris; design: dose 2 mg/kg, route intravenous; details: in vivo
Procedure, shortened: (§3)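 Oral dose 10 mg/kg; %F calculated relative to a 2 mg/kg iv dose. Values are the mean of n = 3 animals.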

Canis familiaris [10] = assay: Ex vivo inhibition of serotonin-mediated amplification of collagen-stimulated platelet aggregation in Beagle dog at 10 mg/kg, po administered as single dose measured after 12 hrs; format: functional; details: Canis lupus familiaris
Procedure, shortened: (§4)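 Beagle dogs given a single oral dose of 10 mg/kg. Serotonin-mediated amplification of collagen-stimulated aggregation measured in whole blood ex vivo at 1, 6, 12 and 24 h post-dose.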

[11] = Volume of distribution at steady state in monkey at 2 mg/kg, iv after 24 hrs by HPLC/MS/MS analysis; format: ADME, organism-based, Macaca mulatta; design: dose 2 mg/kg, route intravenous; details: rhesus monkey, in vivo, read-out: Vdss
Procedure, shortened: as §3

hERG (KCNH2) [12] = target: T3, hERG (KCNH2); assay: Inhibition of human ERG at 3 uM by patch clamp assay
[13] = target: Voltage-gated inwardly rectifying potassium channel KCNH2 (Homo sapiens, UniProt Q12809); assay: Inhibition of human ERG by patch clamp assay
Chain of Voltage-gated inwardly rectifying potassium channel KCNH2 (Q12809 whole entry, the tested form may be a part): as the sequence (Q12809 whole entry) above

Canis familiaris [14] = assay: Antithrombotic activity in Beagle dog Folts model of recurrent coronary thrombosis model assessed as inhibition of thrombosis occurrence at 0.07 mg/kg, iv bolus dose followed by continuous fusion of 1.16 ug/kg/min, iv administered after onset of thrombosis; format: functional; details: Canis lupus familiaris
Procedure, shortened: (§5)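 Anesthetized dogs in the Folts model of recurrent coronary thrombosis. Given 0.07 mg/kg iv bolus followed by continuous iv infusion of 1.16 μg/kg/min, either before or after onset of recurrent thrombosis. Read-out is flow-time area, compared with saline controls.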

[15] = Volume of distribution at steady state in dog at 2 mg/kg, iv after 24 hrs by HPLC/MS/MS analysis; format: ADME, organism-based, Canis lupus familiaris; design: dose 2 mg/kg, route intravenous; details: in vivo, read-out: Vdss
Procedure, shortened: as §3

Canis familiaris [16] = assay: Ex vivo inhibition of serotonin-mediated amplification of collagen-stimulated platelet aggregation in Beagle dog at 10 mg/kg, po administered as single dose measured after 24 hrs; format: functional; details: Canis lupus familiaris
Procedure, shortened: as §4

[17] = Cmax in Sprague-Dawley rat at 10 mg/kg, po after 24 hrs by HPLC/MS/MS assay; format: ADME, organism-based; design: dose 10 mg/kg, route oral; details: in vivo
Procedure, shortened: as §2

[18] = Bioavailability in dog at 2 mg/kg, iv after 24 hrs by HPLC/MS/MS analysis; format: ADME, organism-based, Canis lupus familiaris; details: in vivo
Procedure, shortened: as §3

[19] = target: 5-hydroxytryptamine receptor 2B (Homo sapiens, UniProt P41595); assay: Displacement of [125I]DOI from human recombinant 5HT2B receptor expressed in HEK293 cells by scintillation counting; format: cell-based
Chain of 5-hydroxytryptamine receptor 2B (P41595 whole entry): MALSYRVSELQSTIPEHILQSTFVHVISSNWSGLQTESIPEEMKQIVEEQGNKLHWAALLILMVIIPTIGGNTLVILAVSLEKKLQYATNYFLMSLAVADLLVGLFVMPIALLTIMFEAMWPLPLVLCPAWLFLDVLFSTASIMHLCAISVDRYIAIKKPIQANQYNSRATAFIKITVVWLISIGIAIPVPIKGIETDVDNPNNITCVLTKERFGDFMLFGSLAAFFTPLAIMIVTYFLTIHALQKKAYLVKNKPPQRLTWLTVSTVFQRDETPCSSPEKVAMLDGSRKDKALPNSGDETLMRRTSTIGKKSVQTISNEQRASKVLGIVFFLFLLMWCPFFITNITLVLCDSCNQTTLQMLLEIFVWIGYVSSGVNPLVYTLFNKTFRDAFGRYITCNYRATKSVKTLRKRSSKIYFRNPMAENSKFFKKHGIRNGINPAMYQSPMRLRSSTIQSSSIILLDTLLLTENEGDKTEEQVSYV

[20] = Cmax in monkey at 10 mg/kg, po after 24 hrs by HPLC/MS/MS assay; format: ADME, organism-based, Macaca mulatta; design: dose 10 mg/kg, route oral; details: rhesus monkey, in vivo
Procedure, shortened: as §3

[21] = Bioavailability in monkey at 2 mg/kg, iv after 24 hrs by HPLC/MS/MS analysis; format: ADME, organism-based, Macaca mulatta; details: rhesus monkey, in vivo
Procedure, shortened: as §3

[22] = Volume of distribution at steady state in Sprague-Dawley rat at 2 mg/kg, iv after 24 hrs by HPLC/MS/MS analysis; format: ADME, organism-based; design: dose 2 mg/kg, route intravenous; details: in vivo, read-out: Vdss
Procedure, shortened: as §2

[23] = Total clearance in monkey at 2 mg/kg, iv after 24 hrs by HPLC/MS/MS analysis; format: ADME, organism-based, Macaca mulatta; design: dose 2 mg/kg, route intravenous; details: rhesus monkey, in vivo
Procedure, shortened: as §3

[24] = Half life in dog at 10 mg/kg, po by HPLC/MS/MS analysis; format: ADME, organism-based, Canis lupus familiaris; design: dose 10 mg/kg, route oral; details: in vivo
Procedure, shortened: as §3

[25] = AUC (0 to last) in Sprague-Dawley rat at 10 mg/kg, po after 24 hrs by HPLC/MS/MS analysis; format: ADME, organism-based; design: time 0 - last, dose 10 mg/kg, route oral; details: plasma
Procedure, shortened: as §2

Canis familiaris [26] = assay: Antithrombotic activity in Beagle dog Folts model of recurrent coronary thrombosis model assessed as inhibition of thrombosis occurrence at 0.07 mg/kg, iv bolus dose followed by continuous fusion of 1.16 ug/kg/min, iv administered before onset of thrombosis; format: functional; details: Canis lupus familiaris
Procedure, shortened: as §5

[27] = Cmax in dog at 10 mg/kg, po after 24 hrs by HPLC/MS/MS assay; format: ADME, organism-based, Canis lupus familiaris; design: dose 10 mg/kg, route oral; details: in vivo
Procedure, shortened: as §3

[28] = Total clearance in Sprague-Dawley rat at 2 mg/kg, iv after 24 hrs by HPLC/MS/MS analysis; format: ADME, organism-based; design: dose 2 mg/kg, route intravenous; details: in vivo
Procedure, shortened: as §2

Canis familiaris [29] = assay: Ex vivo inhibition of serotonin-mediated amplification of collagen-stimulated platelet aggregation in Beagle dog at 1 mg/kg, po for 10 days measured after 10 days; format: functional, organism-based; design: dose 1 mg/kg; details: Canis lupus familiaris
Procedure, shortened: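 Beagle dogs dosed orally with 1 mg/kg daily for 10 days. Serotonin-mediated amplification of collagen-stimulated aggregation then measured in whole blood ex vivo.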

[30] = AUC (0 to last) in dog at 10 mg/kg, po after 24 hrs by HPLC/MS/MS analysis; format: ADME, organism-based, Canis lupus familiaris; design: time 0 - last, dose 10 mg/kg, route oral; details: plasma
Procedure, shortened: as §3

[31] = Half life in monkey at 10 mg/kg, po by HPLC/MS/MS analysis; format: ADME, organism-based, Macaca mulatta; design: dose 10 mg/kg, route oral; details: rhesus monkey, in vivo
Procedure, shortened: as §3

[32] = AUC (0 to last) in monkey at 10 mg/kg, po after 24 hrs by HPLC/MS/MS analysis; format: ADME, organism-based, Macaca mulatta; design: time 0 - last, dose 10 mg/kg, route oral; details: rhesus monkey, plasma
Procedure, shortened: as §3

Canis familiaris [33] = assay: Ex vivo inhibition of serotonin-mediated amplification of collagen-stimulated platelet aggregation in Beagle dog at 10 mg/kg, po administered as single dose measured after 1 hr; format: functional, organism-based; design: dose 10 mg/kg; details: Canis lupus familiaris
Procedure, shortened: as §4

[34] = Bioavailability in Sprague-Dawley rat at 2 mg/kg, iv after 24 hrs by HPLC/MS/MS analysis; format: ADME, organism-based; details: in vivo
Procedure, shortened: as §2

Canis familiaris [35] = assay: Ex vivo inhibition of serotonin-mediated amplification of collagen-stimulated platelet aggregation in Beagle dog at 10 mg/kg, po administered as single dose measured after 6 hrs; format: functional; details: Canis lupus familiaris
Procedure, shortened: as §4

Compound: Cn1nccc1-c1cc(NC(=O)c2cccc(C(F)(F)F)c2)ccc1OCCN1CCCC1
IC50 [1]: 3.2 nM
Ki [2]: 0.6 nM
IC50 [3]: 23 nM
Ki [4]: 1140 nM
inhibition at 1 µM (hERG (KCNH2) [5]): 80%

Compound: COc1cccc(C(=O)Nc2ccc(OCCN3CCN(S(C)(=O)=O)CC3)c(-c3ccnn3C)c2)c1
Ki [2]: 28 nM
inhibition at 3 µM (hERG (KCNH2) [12]): 23%
Ki [4]: > 10000 nM

Compound: Cn1ncc(Cl)c1-c1cc(NC(=O)c2cccc(F)c2)ccc1OCCN1CCOCC1
IC50 [1]: 22 nM
Ki [2]: 0.6 nM
inhibition at 3 µM (hERG (KCNH2) [12]): 46%
Ki [4]: 3380 nM

Further compounds by falling Ki [2], results first:

half-life [6]: 1 h
IC50 [7]: 23.1 nM
Kp at 24 h [8]: 0.05
clearance [9]: 20 mL/min/kg
IC50 [1]: 8.7 nM
Ki [2]: 4.9 nM
Vd [11]: 0.6 L/kg
Vd [15]: 1.3 L/kg
IC50 [3]: 5.2 nM
Cmax [17]: 58 ng/mL
bioavailability [18]: 45%
Ki [19]: > 10000 nM
Cmax [20]: 1460 ng/mL
bioavailability [21]: 16%
Vd [22]: 29 L/kg
clearance [23]: 15 mL/min/kg
half-life [24]: 0.9 h
Ki [4]: > 10000 nM
AUC(0-t) at 24 h [25]: 43 ng·h/mL
Cmax [27]: 2280 ng/mL
clearance [28]: 367 mL/min/kg
AUC(0-t) at 24 h [30]: 3540 ng·h/mL
half-life [31]: 2.1 h
AUC(0-t) at 24 h [32]: 1920 ng·h/mL
bioavailability [34]: 10%
Compound: COc1cccc(C(=O)Nc2ccc(OCCN3CCOCC3)c(-c3ccnn3C)c2)c1 [TEMANOGREL]
inhibition in vivo at 10 mg/kg (Canis familiaris [10]): 57%
inhibition at 3 µM (hERG (KCNH2) [12]): 32%
IC50 [13]: 11000 nM
inhibition in vivo at 0.07 mg/kg (Canis familiaris [14]): 58%
inhibition in vivo at 10 mg/kg (Canis familiaris [16]): 58%
inhibition in vivo at 0.07 mg/kg (Canis familiaris [26]): 58%
inhibition (Canis familiaris [29]): Active
inhibition (Canis familiaris [33]): Active
inhibition in vivo at 10 mg/kg (Canis familiaris [35]): 86%

IC50 [1]: 70 nM
Ki [2]: 2.2 nM
Ki [4]: 8600 nM
Compound: CC(=O)N1CCN(CCOc2ccc(NC(=O)c3cccc(F)c3)cc2-c2c(Cl)cnn2C)CC1
inhibition at 3 µM (hERG (KCNH2) [12]): 43%
